# ChEMBL document CHEMBL4266034, “LC-MS-Guided Isolation of Insulin-Secretion-Promoting Monoterpenoid Carbazole Alkaloids from Murraya microphylla” (J Nat Prod, 2018)
# How the values were obtained:
# [1] = Induction of insulin secretion in syrian hamster HIT-T15 cells at 40 uM after 1 hr by HTRF assay relative to control; assay type: functional, Mesocricetus auratus
# How it was run: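 HIT-T15 hamster pancreatic islet cells were exposed to test compounds at 40 μM, with gliclazide at 100 μM as the positive control. Insulin secretion is expressed relative to untreated control cells. The procedure follows an earlier report. Each experiment was performed three times, and significance was taken at p < 0.01.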
# [2] = Cytotoxicity against syrian hamster HIT-T15 cells assessed as decrease in cell viability at 40 uM by MTT assay; assay type: cell-based, Mesocricetus auratus
Compound,fold change (FC) [1],Activity [2]
CC(C)=CCCC1(C)C=Cc2c(c(C)cc3c2[nH]c2cc(OC4(C(C)C)CC=C(C)CC4)ccc23)O1 (centres undefined),1.9 - 3.1,Non-Toxic
Cc1cc2c([nH]c3c([C@@]4(C)CC[C@@]5(C(C)C)C[C@H]54)c(O)ccc32)c2c1OC(C)(C)C=C2,1.9 - 3.1,Non-Toxic
CC1=C[C@@H](c2c(O)ccc3c2[nH]c2c4c(c(C)cc23)OC(C)(C)C=C4)[C@H](C(C)C)CC1,1.9 - 3.1,Non-Toxic
CC(C)=CCC[C@]1(C)C=Cc2c(c(C)cc3c2[nH]c2c([C@@]4(C)CC[C@@]5(C(C)C)C[C@H]54)c(O)ccc23)O1,1.9 - 3.1,Non-Toxic
COc1cc2c([nH]c3c4c(c(C)cc32)OC(C)(C)C=C4)c([C@@]2(C)CC[C@@]3(C(C)C)C[C@H]32)c1O,1.9 - 3.1,Non-Toxic
COc1cc2c(cc1OC(C)(C)[C@@H]1CC=C(C)CC1)[nH]c1c3c(c(C)cc12)OC(C)(C)C=C3,1.9 - 3.1,Non-Toxic
CC1=CCC(Oc2ccc3c(c2)[nH]c2c4c(c(C)cc23)OC(C)(C)C=C4)(C(C)C)CC1 (centres undefined),1.9 - 3.1,Non-Toxic
Cc1cc2c([nH]c3c([C@]4(C)CC[C@@]5(C(C)C)C[C@H]54)c(O)ccc32)c2c1OC(C)(C)C=C2,1.9 - 3.1,Non-Toxic
CC(C)=CCC[C@]1(C)C=Cc2c(c(C)cc3c2[nH]c2c([C@@H]4C=C(C)CC[C@H]4C(C)C)c(O)ccc23)O1,1.9 - 3.1,Non-Toxic
COc1cc2c(cc1OC1(C(C)C)CC=C(C)CC1)[nH]c1c3c(c(C)cc12)OC(C)(C)C=C3 (centres undefined),1.9 - 3.1,Non-Toxic
COc1cc2c([nH]c3c4c(c(C)cc32)OC(C)(C)C=C4)c([C@]2(C)CC[C@@]3(C(C)C)C[C@H]32)c1O,1.9 - 3.1,Non-Toxic
COc1cc2c([nH]c3c4c(c(C)cc32)OC(C)(C)C=C4)c([C@@H]2C=C(C)CC[C@H]2C(C)C)c1O,1.9 - 3.1,Non-Toxic
